In one series the test system is pAMPK in CCD841Co cells. Kind of series: Phospho-AMPK levels by Western blot. In kind it is cell-based. The conditions noted are these: whole cell lysate, vs DMSO control. Summed up: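 CCD841Co cells grown in MEM with 1 mM pyruvate, non-essential amino acids, 10% FBS. Plated at 0.27 million/well on poly-D-lysine-coated 12-well plates and attached overnight. Medium replaced with test compound or DMSO diluted in DMEM with 2 mM pyruvate and 2 mM L-glutamine. Lysed in Laemmli buffer; immunoblotted for phospho-AMPK (Thr172) and total AMPK, β-actin loading control.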
On the technique in general: Immunoblotting shows a protein as a band on a membrane.

Series [1] in a line: Body weight in CRC240 PDX xenograft study. In kind it is in vivo. The conditions noted are these: DK419 1 mg/kg orally daily for 11 days, tumor-bearing NOD/SCID mice.
The test system of a further series is CCD841Co colonic cells. Kind of series: Oxygen consumption rate, Seahorse XFp analyzer. The conditions noted are these: 1 μM, vs DMSO control media. In kind it is cell-based. Summed up: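 CCD841Co cells seeded at 8000 cells/well in XFp miniplates and attached overnight (37 °C, 5% CO2). Basal OCR recorded, then 1 μM test compound or DMSO in media added. Mito Stress Test followed with sequential 1 μM oligomycin, 1 μM FCCP, and 0.5 μM rotenone plus antimycin A. Mean ± SD, n = 2.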

A further series deals with CRC240 PDX tumors. Description: CRC240 PDX xenograft tumor growth. In kind it is in vivo, NOD/SCID mice. The conditions noted are these: vs vehicle, n = 3. Summed up: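 CRC240 PDX tissue washed and minced in PBS at 150 mg/ml, 200 μl implanted in NOD/SCID flanks. At about 100 mm3, mice randomized and dosed orally once daily for 11 days with test compound suspended at […] in 10% 1-methyl-2-pyrrolidinone/90% PEG300, or vehicle. Tumor size and body weight on days 0, 4, 8, 11; mean ± SEM, n = 3; two-tailed Student's t test vs vehicle.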

Series [2] can be described thus: Plasma pharmacokinetics after oral dose. In kind it is in vivo, NOD/SCID mice. The conditions noted are these: DK419 1 mg/kg oral, mice. Summed up:
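Test compound at 0.2 mg/mL in 10% N-methylpyrrolidinone/90% PEG300, single oral 1 mg/kg to NOD/SCID mice (n = 4). Serial tail-vein blood into heparin, pre-dose to 72 h. Plasma extracted with ethyl acetate plus an internal standard analog, then LC/MS/MS; calibration range 2.4 (LLOQ) to 1000 ng/mL. Parameters from compartmental (first-order absorption/elimination) and non-compartmental analysis.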

A further series relates to six CRC tumor cell lines. Description: MTS cell proliferation assay, panel of six CRC cell lines. In kind it is cell-based. The conditions noted are these: 72 h, read-out: IC50 values, range over the six CRC cell lines. Summed up: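 Six CRC lines, each in its own medium (Leibovitz's, McCoy's 5A, MEM or RPMI) with 10% FBS and penicillin-streptomycin. Seeded at 5000 cells/well, then exposed 72 h to test compound over 0.04–10 μM or 0.001–10 μM depending on compound. Viability by colorimetric MTS; IC50 from curve fitting.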
(In general: Tetrazolium dyes change colour on reduction, which living cells bring about.)

The conditions of series [3]: Niclosamide 200 mg/kg oral, mice, plasma, non-compartmental, cited from earlier work.
A further series deals with HCT116 cells. The conditions noted are these: 0.5 and 1.5 μM; cited from earlier work.

Each structure is given as a SMILES string. Read-outs that look alike come from different tables or passages of the source.

Data on two compounds can be found in paper PMC6688896 (Bioorganic & medicinal chemistry, 2018).

In general, CL/F refers to the apparent clearance, not corrected for the fraction that reaches the circulation. In general, Vd/F refers to the volume of distribution divided by bioavailability. As a reminder, the IC50 is the midpoint of a concentration-inhibition curve. As to `O=C(Nc1ccc(C(F)(F)F)cc1)c1cc(Cl)cc2nc(C(F)(F)F)[nH]c12` [DK419, 6-chloro-2-(trifluoromethyl)-N-(4-(trifluoromethyl)phenyl)-1H-benzo[d]imidazole-4-carboxamide], the “pAMPK levels by Western blot” value with pAMPK in CCD841Co cells is “increased the levels of pAMPK”. Also, the body weight result in series [1] was “Neither DK419 nor Niclosamide produced a change in body weight”. Further, the oxygen consumption rate result in the series on CCD841Co colonic cells is “increases the rate of oxygen consumption”. In the series on CRC240 PDX tumors (DK419 1 mg/kg orally daily for 11 days), the “growth of CRC240 PDX tumors (tumor volume)” value is reported as “inhibited the growth of CRC240 PDX tumors compared to vehicle control”. For the same compound, the “time for which plasma levels were sustained” value in series [2] was “more than 24 hours”. For the same compound, in series [2] (plasma, compartmental), the AUCinf is 16300 ng·h/mL (per kg BW), the AUCinf/DOSE is 16.3 µg·h/mL (per mg), the apparent clearance CL/F is recorded as 0.06 L/h (per kg BW) and the Vd/F is 0.98 L (per kg BW). In addition, in series [2] (plasma, non-compartmental), the AUCinf was 16900 ng·h/mL (per kg BW), the AUCinf/DOSE is 16.9 µg·h/mL (per mg), the apparent clearance (CL/F) is 0.06 L/h (per kg BW) and the “Vd/F (Vz)” value is given as 0.80 (Vz) L (per kg BW). Further, in series [2] (plasma, non-compartmental, 0–72 h), the AUC0-LAST is listed as 16.8 ( 0–72 h) h μg/mL (per kg BW). In addition, in the series on six CRC tumor cell lines, the half-inhibitory concentration (IC50) was in the range of 70 to 360 nM.

As for `O=C(Nc1ccc([N+](=O)[O-])cc1Cl)c1cc(Cl)ccc1O` [Niclosamide, reference compound], the “pAMPK levels by Western blot” value in the series on pAMPK in CCD841Co cells is “increased pAMPK levels versus control”. For the same compound, the oxygen consumption rate result in the series on CCD841Co colonic cells is on record as “increases the oxygen consumption rate”; in the series on HCT116 cells, “caused oxygen consumption rate to increase”. The “growth of CRC240 PDX tumors (tumor volume)” value in the series with CRC240 PDX tumors (Niclosamide 72 mg/kg orally daily for 11 days) is given as “inhibited tumor growth”. The AUC0-LAST in series [3] (0–24 h) is recorded as 1.01 ( 0–24 h) h μg/mL (per kg BW). The AUCinf in series [3] is 1020 ng·h/mL (per kg BW). The IC50 in the series on six CRC tumor cell lines was in the range of 110 to 2390 nM.
